Laboratory results from ChEMBL document CHEMBL1137876, “Synthesis and biological evaluation of novel cytotoxic phospholipids for prostate cancer” (Bioorg Med Chem Lett, 2004).

Experiments:
PC-3 [1] = experiment: Concentration required to inhibit proliferation of PC-3 prostate cancer cell lines; assay type: functional, cell-based; conditions: Homo sapiens
Procedure, shortened: (§1)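 SRB assay. Cells were exposed to compound at 0–100 µM for 96 h, then fixed with 10% trichloroacetic acid, washed five times with water, air dried overnight and stained with SRB. Protein-bound dye was read at 540 nm.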

[2] = Concentration required to inhibit proliferation of PPC-1 prostate cancer cell lines; assay type: functional, cell-based; conditions: Homo sapiens; procedure, shortened: as §1
LNCaP [3] = experiment: Concentration required to inhibit proliferation of LNCaP prostate cancer cell lines; assay type: functional, cell-based; conditions: Homo sapiens; procedure, shortened: as §1
CHO = experiment: Concentration required to inhibit tumor growth in CHO cells; assay type: functional, cell-based; conditions: Cricetulus griseus; procedure, shortened: as §1
DU-145 [4] = experiment: Concentration required to inhibit proliferation of DU-145 prostate cancer cell lines; assay type: functional, cell-based; conditions: Homo sapiens; procedure, shortened: as §1
[5] = Concentration required to inhibit proliferation of TSU prostate cancer cell lines; assay type: functional, cell-based; conditions: Homo sapiens; procedure, shortened: as §1
LNCaP [6] = experiment: Concentration required to inhibit proliferation of LNCaP prostate cancer cell lines; NA denotes not active; assay type: functional, cell-based, […]; procedure, shortened: as §1
[7] = Concentration required to inhibit tumor growth in RH7777 cells; assay type: functional, cell-based; procedure, shortened: as §1
DU-145 [8] = experiment: Concentration required to inhibit proliferation of DU-145 prostate cancer cell lines; NA denotes not active; assay type: functional, cell-based, […]; procedure, shortened: as §1
[9] = Concentration required to inhibit proliferation of TSU prostate cancer cell lines; NA denotes not active; assay type: functional, cell-based, […]; procedure, shortened: as §1
PC-3 [10] = experiment: Concentration required to inhibit proliferation of PC-3 prostate cancer cell lines; NA denotes not active; assay type: functional, cell-based, […]; procedure, shortened: as §1

SMILES	IC50 (PC-3 [1])	IC50 [2]	IC50 (LNCaP [3])	IC50 (CHO)	IC50 (DU-145 [4])	IC50 [5]	IC50 (LNCaP [6])	IC50 [7]	IC50 (DU-145 [8])	IC50 [9]	IC50 (PC-3 [10])
CCCCCCCCNC(=O)[C@H](CO)NC(=O)CCCCCCC	81.5 µM	81.2 µM	> 100 µM	> 100 µM	> 100 µM	93.8 µM					
O=c1[nH]cc(F)c(=O)[nH]1 [FLUOROURACIL]			4.9 µM								
CCCCCCCC/C=C/CCCCCCCCC(=O)NCCOP(=O)(O)O	> 50 µM	50 µM		> 50 µM	> 50 µM	> 50 µM	Not Active	> 50 µM			
CCCCCCCC/C=C/CCCCCCCCNC(=O)[C@@H](N)CO	5.9 µM	5.1 µM	6.6 µM	5.2 µM	6.9 µM	5.5 µM		6.8 µM			
CCCCCCCC/C=C/CCCCCCCCC(=O)NCCO		> 20 µM		> 20 µM			Not Active	> 20 µM	Not Active	Not Active	Not Active
